Legend:
[1] = target: T1, Alpha-1B adrenergic receptor (Homo sapiens, UniProt P35368); test: Displacement of [3H]-prazosin from human adrenergic alpha-1b receptor expressed in CHO cells after 120 mins by liquid scintillation counting; type: cell-based
T1 sequence (P35368 whole entry): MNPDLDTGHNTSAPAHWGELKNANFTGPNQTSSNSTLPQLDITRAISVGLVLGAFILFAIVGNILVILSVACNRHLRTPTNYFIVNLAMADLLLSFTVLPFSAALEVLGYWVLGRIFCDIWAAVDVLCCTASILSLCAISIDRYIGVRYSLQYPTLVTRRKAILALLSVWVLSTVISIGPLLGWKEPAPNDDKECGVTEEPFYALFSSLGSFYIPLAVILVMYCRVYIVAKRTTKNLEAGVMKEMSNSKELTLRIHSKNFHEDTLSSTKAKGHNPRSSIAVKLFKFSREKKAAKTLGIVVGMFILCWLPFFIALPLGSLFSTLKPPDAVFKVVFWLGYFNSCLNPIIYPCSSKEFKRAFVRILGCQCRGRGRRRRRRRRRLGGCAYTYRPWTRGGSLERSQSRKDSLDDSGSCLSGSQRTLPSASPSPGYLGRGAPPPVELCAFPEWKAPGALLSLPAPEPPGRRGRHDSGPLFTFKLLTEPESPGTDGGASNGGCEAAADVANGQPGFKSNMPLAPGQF
How it was run: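 Competition binding at human α1b receptors stably expressed in CHO cells. Affinity values are means ± SEM of at least two experiments, each in duplicate.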

[2] = target: T2, Alpha-2A adrenergic receptor (Homo sapiens, UniProt P08913); test: Displacement of [3H]-RX821002 from human adrenergic alpha2A receptor expressed in rat C6 cells after 120 mins by liquid scintillation counting; type: cell-based
T2 sequence (P08913 whole entry): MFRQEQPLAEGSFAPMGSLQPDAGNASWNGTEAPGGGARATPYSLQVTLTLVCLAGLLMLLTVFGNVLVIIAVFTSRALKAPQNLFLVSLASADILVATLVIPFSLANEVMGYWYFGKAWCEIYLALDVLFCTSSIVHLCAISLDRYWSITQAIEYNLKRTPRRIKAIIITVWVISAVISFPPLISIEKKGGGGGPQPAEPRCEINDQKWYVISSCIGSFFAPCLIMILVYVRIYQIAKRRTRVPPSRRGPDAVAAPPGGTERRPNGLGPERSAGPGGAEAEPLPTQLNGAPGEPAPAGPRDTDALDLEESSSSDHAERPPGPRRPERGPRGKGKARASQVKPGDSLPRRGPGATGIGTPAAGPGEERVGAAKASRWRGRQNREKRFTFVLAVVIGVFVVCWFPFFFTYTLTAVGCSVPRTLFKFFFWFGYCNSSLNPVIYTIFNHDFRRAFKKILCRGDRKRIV
How it was run: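 Competition binding at human α2A receptors expressed in C6 glial cells. Affinity values are means ± SEM of at least two experiments, each in duplicate.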

[3] = target: T3, Alpha-2B adrenergic receptor (Homo sapiens, UniProt P18089); test: Displacement of [3H]-RX821002 from human adrenergic alpha2B receptor expressed in rat C6 cells after 120 mins by liquid scintillation counting; type: cell-based
T3 sequence (P18089 whole entry): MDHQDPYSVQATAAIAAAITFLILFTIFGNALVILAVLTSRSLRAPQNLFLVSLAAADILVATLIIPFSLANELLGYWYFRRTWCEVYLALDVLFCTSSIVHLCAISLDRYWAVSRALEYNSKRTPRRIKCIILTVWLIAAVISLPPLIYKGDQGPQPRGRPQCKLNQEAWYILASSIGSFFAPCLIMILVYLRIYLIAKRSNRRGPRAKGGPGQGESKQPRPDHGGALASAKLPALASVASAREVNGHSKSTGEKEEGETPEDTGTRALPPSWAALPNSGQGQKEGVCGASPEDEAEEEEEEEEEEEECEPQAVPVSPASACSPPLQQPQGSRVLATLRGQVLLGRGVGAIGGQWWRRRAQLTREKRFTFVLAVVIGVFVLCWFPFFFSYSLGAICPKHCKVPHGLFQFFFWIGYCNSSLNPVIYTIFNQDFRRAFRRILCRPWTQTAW

[4] = target: T4, Alpha-2C adrenergic receptor (Homo sapiens, UniProt P18825); test: Displacement of [3H]-RX821002 from human adrenergic Alpha-2C receptor expressed in rat C6 cells after 120 mins by liquid scintillation counting; type: cell-based
T4 sequence (P18825 whole entry): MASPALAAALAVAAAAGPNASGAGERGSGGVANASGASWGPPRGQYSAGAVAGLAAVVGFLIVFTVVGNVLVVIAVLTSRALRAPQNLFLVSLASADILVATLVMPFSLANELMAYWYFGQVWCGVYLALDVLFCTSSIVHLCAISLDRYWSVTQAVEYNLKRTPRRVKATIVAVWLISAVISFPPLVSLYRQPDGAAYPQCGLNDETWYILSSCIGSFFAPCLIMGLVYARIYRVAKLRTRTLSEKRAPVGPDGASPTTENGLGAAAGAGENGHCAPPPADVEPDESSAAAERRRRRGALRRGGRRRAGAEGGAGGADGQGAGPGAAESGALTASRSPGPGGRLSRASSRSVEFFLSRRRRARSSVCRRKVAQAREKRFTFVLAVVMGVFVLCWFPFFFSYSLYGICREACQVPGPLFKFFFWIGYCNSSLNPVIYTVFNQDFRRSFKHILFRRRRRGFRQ

Mus musculus [5] = test: Antihypothermic activity in ip dosed NMRI mouse assessed as inhibition of guanabenz-induced hypothermia administered 5 mins before guanabenz challenge measured after 25 mins; type: functional
How it was run: (§1)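 Mice got the compound by intraperitoneal injection or oral gavage before guanabenz challenge, and reversal of guanabenz-induced hypothermia was scored. Five animals were tested per dose. ED50 is the dose giving an inhibitory effect in 50% of guanabenz-treated animals, with 95% confidence limits.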

Mus musculus [6] = test: Antihypothermic activity in po dosed NMRI mouse assessed as inhibition of guanabenz-induced hypothermia administered 35 mins before guanabenz challenge measured after 25 mins; type: functional; how it was run: as §1
Mus musculus [7] = test: Ratio of ED50 for santihypothermic activity in po dosed NMRI mouse to ED50 for antihypothermic activity in ip dosed NMRI mouse; type: functional
How it was run: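 Guanabenz-induced hypothermia in mice, five animals per dose. ED50 (the dose inhibiting hypothermia in 50% of guanabenz-treated animals) was obtained after oral gavage and after intraperitoneal injection, and the ratio po/ip was then calculated.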

[8] = target: T5, Alpha-2A adrenergic receptor (Homo sapiens) (UniProt P08913); test: Antagonist activity at human adrenergic alpha2A receptor expressed in CHO cells assessed as inhibition of adrenaline-induced [35S]GTPgammaS binding after 30 mins by scintillation counting; type: functional, cell-based
T5 sequence (whole entry): T2 sequence (P08913 whole entry)
How it was run: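 Inhibition of adrenaline-stimulated [35S]GTPγS binding in CHO cells expressing human α2A receptors. Compounds were also run alone to check for any stimulation of [35S]GTPγS binding. Antagonist potency is reported as pKB, taken as the potency that inhibits 50% of adrenaline-induced binding.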

Row | SMILES | Ki [1] [nM] | Ki [2] [nM] | Ki [3] [nM] | Ki [4] [nM] | ED50 (Mus musculus [5]) [mg/kg] | ED50 (Mus musculus [6]) [mg/kg] | Ratio ED50 (Mus musculus [7]) | pKb [8] | ED50 (Mus musculus [5]; Mus musculus, NMRI, ip, read-out: ED50) [mg/kg] | ED50 (Mus musculus [6]; Mus musculus, NMRI, po, read-out: ED50) [mg/kg]
1 | c1ccc2c(c1)C[C@]1(c3c[nH]cn3)C[C@H]21 (stereo in doubt; 1) [listing 1 of 2 here] | 1.32 | 0.0692 | 0.115 | 0.178 | 0.03 | 0.12 | 4 | – | – | –
2 | CCCO[C@H]1c2ccccc2[C@H]2C[C@]21c1cnc[nH]1 (relative stereo) | 11.5 | 3.98 | 6.46 | 1.55 | – | – | – | – | – | –
3 | CO[C@H]1c2ccccc2[C@H]2C[C@]21c1c[nH]cn1 (relative stereo) [listing 1 of 2 here] | – | – | – | – | – | – | – | 8.28 | – | –
4 | CO[C@H]1c2ccccc2[C@H]2C[C@]21c1c[nH]cn1 (stereo in doubt; (+)-3) [listing 1 of 2 here] | – | – | – | – | – | – | – | 8.54 | – | –
5 | CO[C@H]1c2ccccc2[C@H]2C[C@]21c1c[nH]cn1 (stereo in doubt; (-)-3) [listing 1 of 2 here] | 1780 | 55 | 145 | 195 | – | – | – | – | – | –
6 | c1ccc2c(c1)[C@H]1C[C@@]1(c1c[nH]cn1)C21CC1 (stereo in doubt; 10) [listing 1 of 2 here] | – | – | – | – | – | – | – | 9.05 | – | –
7 | c1ccc2c(c1)C[C@]1(c3c[nH]cn3)C[C@H]21 (stereo in doubt; (-)-1) [listing 1 of 2 here] | – | – | – | – | – | – | – | 10.2 | – | –
8 | CO[C@H]1c2ccccc2[C@H]2C[C@]21c1c[nH]cn1 (stereo in doubt; (-)-3) [listing 2 of 2 here] | – | – | – | – | – | – | – | 6.44 | – | –
9 | CO[C@H]1c2ccccc2[C@H]2C[C@]21c1c[nH]cn1 (relative stereo) [listing 2 of 2 here] | 102 | 1.74 | 7.76 | 5.75 | 0.09 | 0.28 | 3.1 | – | – | –
10 | C[C@H]1c2ccccc2[C@H]2C[C@]21c1c[nH]cn1 (relative stereo) | – | – | – | – | – | – | 1.5 | 9.54 | 0.006 | 0.009
11 | c1ccc2c(c1)[C@H]1C[C@@]1(c1c[nH]cn1)C21CC1 (stereo in doubt; (-)-10) [listing 1 of 2 here] | 97.7 | 3.89 | 6.76 | 20.4 | 0.18 | 1.87 | 10.4 | – | – | –
12 | c1ccc2c(c1)C[C@]1(c3c[nH]cn3)C[C@H]21 (stereo in doubt; 1) [listing 2 of 2 here] | – | – | – | – | – | – | – | 9.78 | – | –
13 | CCC1(c2cnc[nH]2)Cc2ccccc2C1 [ATIPAMEZOLE] | 1950 | 1.86 | 2.24 | 4.17 | – | – | – | – | – | –
14 | C[C@H]1c2ccccc2[C@H]2C[C@]21c1cnc[nH]1 (relative stereo) | 6.17 | 0.219 | 0.692 | 0.537 | – | – | – | – | – | –
15 | CO[C@@H]1c2ccccc2[C@H]2C[C@]21c1cnc[nH]1 (relative stereo) | 912 | 11.7 | 24 | 66.1 | – | – | – | – | – | –
16 | c1ccc2c(c1)[C@H]1C[C@@]1(c1c[nH]cn1)C21CC1 (stereo in doubt; (-)-10) [listing 2 of 2 here] | – | – | – | – | – | – | – | 7.75 | – | –
17 | CO[C@@H]1c2ccccc2[C@H]2C[C@]21c1c[nH]cn1 (relative stereo) | – | – | – | – | – | – | – | 6.9 | – | –
18 | CC[C@H]1[C@@H]2c3ccccc3C[C@]12c1c[nH]cn1 | 16.6 | 0.138 | 0.182 | 0.17 | – | – | – | – | – | –
19 | CC(C)O[C@H]1c2ccccc2[C@H]2C[C@]21c1c[nH]cn1 (relative stereo) | 316 | 45.7 | 11.7 | 89.1 | – | – | – | 6.88 | – | –
20 | CO[C@H]1c2ccccc2[C@H]2C[C@]21c1c[nH]cn1 (stereo in doubt; (+)-3) [listing 2 of 2 here] | 63.1 | 0.562 | 2.82 | 1.95 | 0.03 | 0.07 | 2.3 | – | – | –
21 | c1ccc2c(c1)[C@H]1C[C@@]1(c1c[nH]cn1)C21CC1 (stereo in doubt; (+)-10) [listing 1 of 2 here] | – | – | – | – | – | – | – | 8.88 | – | –
22 | c1ccc2c(c1)[C@H]1C[C@@]1(c1c[nH]cn1)C21CC1 (stereo in doubt; (+)-10) [listing 2 of 2 here] | 18.2 | 0.331 | 1.91 | 2.14 | 0.08 | 0.22 | 2.8 | – | – | –
23 | c1ccc2c(c1)C[C@]1(c3c[nH]cn3)C[C@H]21 (stereo in doubt; (-)-1) [listing 2 of 2 here] | 1.05 | 0.0282 | 0.11 | 0.129 | 0.008 | 0.04 | 5 | – | – | –
24 | c1ccc2c(c1)[C@H]1C[C@@]1(c1c[nH]cn1)C21CC1 (stereo in doubt; 10) [listing 2 of 2 here] | 14.8 | 0.603 | 3.72 | 2.69 | 0.06 | – | 3.7 | – | – | –

From ChEMBL document CHEMBL1255566, “Rigid analogues of the α2-adrenergic blocker atipamezole: small changes, big consequences” (J Med Chem, 2010)
